This is an account of results in ChEMBL document CHEMBL3797175, “Discovery of 6-(difluoro(6-(4-fluorophenyl)-[1,2,4]triazolo[4,3-b][1,2,4]triazin-3-yl)methyl)quinoline as a highly potent and selective c-Met inhibitor” (Eur J Med Chem, 2016).

Data set [1] in a line: Selectivity ratio of IC50 for human NCI-H460 cells to IC50 for human MKN45 cells. Type of data set: ADME, cell-based. In short, it runs like this: (§1)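 Both IC50s in each ratio come from one proliferation assay. Cells were seeded and exposed the next day to a range of concentrations for 72 h, then read by SRB or MTT. IC50s were fitted by four-parameter concentration–response, with each concentration at least in triplicate and at least 2 experiments. BaF3/TPR-Met is murine pre-B BaF3 transfected with TPR-MET and puromycin-selected.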

A short description of data set [2]: Selectivity ratio of IC50 for human SMMC7721 cells to IC50 for human EBC1 cells. In kind it is ADME, cell-based. To be noted: smmc-7721. In short, it runs like this: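 Each cell line was seeded in 96-well plates, then exposed the next day to a range of compound concentrations for 72 h. Growth was read by SRB or MTT assay, and IC50 was fitted by a four-parameter concentration-response curve. Each concentration was run at least in triplicate, in at least 2 experiments. BaF3/TPR-Met are murine pre-B BaF3 cells transfected with TPR-MET cDNA and selected in puromycin.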

Data set [3] can be described thus: Selectivity ratio of IC50 for human SPCA4 cells to IC50 for human MKN45 cells. Type of data set: ADME, cell-based, SPC-A4. To be noted: SPCA4 cells versus MKN45 cells.
Data set [4] can be described thus: Selectivity ratio of IC50 for human NCI-H661 cells to IC50 for mouse BAF3 cells expressing TPR-MET. Type of data set: ADME, cell-based. In short, it runs like this:
as §1

In data set [5] the target is TPR/MET fusion protein (Mus musculus) (UniProt P16056+F6ZDS4). In words: Inhibition of TPR-MET in mouse BAF3 cells assessed as reduction in ERK phosphorylation at Tyrosine 204 at 10 nM after 1 hr by Western blot analysis. Type of data set: cell-based. In short, it runs like this:
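BaF3 stably expressing TPR-MET (puromycin-selected), grown with IL-3-conditioned medium. Treated 1 h at 37 °C, lysed in SDS sample buffer. 10% SDS-PAGE and immunoblot for phospho-c-Met, phospho-ERK1/2, phospho-AKT and totals; ECL detection.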

The target of data set [6] is T1, Hepatocyte growth factor receptor (Homo sapiens, UniProt P08581). In words: Inhibition of c-Met phosphorylation at Tyrosine 1234 in human MKN45 cells at 10 nM after 1 hr by Western blot analysis. Type of data set: cell-based. To be noted: MKN-45. In outline: (§2)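 EBC-1 or MKN45 cells treated with compound 1 h at 37 °C without HGF, then lysed in 1× SDS sample buffer. Lysates run on 10% SDS-PAGE and transferred to nitrocellulose. Probed with antibodies to c-Met, phospho-c-Met, phospho-ERK1/2, phospho-AKT, AKT and GAPDH, then HRP secondary. ECL detection.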
T1 sequence (P08581 whole entry): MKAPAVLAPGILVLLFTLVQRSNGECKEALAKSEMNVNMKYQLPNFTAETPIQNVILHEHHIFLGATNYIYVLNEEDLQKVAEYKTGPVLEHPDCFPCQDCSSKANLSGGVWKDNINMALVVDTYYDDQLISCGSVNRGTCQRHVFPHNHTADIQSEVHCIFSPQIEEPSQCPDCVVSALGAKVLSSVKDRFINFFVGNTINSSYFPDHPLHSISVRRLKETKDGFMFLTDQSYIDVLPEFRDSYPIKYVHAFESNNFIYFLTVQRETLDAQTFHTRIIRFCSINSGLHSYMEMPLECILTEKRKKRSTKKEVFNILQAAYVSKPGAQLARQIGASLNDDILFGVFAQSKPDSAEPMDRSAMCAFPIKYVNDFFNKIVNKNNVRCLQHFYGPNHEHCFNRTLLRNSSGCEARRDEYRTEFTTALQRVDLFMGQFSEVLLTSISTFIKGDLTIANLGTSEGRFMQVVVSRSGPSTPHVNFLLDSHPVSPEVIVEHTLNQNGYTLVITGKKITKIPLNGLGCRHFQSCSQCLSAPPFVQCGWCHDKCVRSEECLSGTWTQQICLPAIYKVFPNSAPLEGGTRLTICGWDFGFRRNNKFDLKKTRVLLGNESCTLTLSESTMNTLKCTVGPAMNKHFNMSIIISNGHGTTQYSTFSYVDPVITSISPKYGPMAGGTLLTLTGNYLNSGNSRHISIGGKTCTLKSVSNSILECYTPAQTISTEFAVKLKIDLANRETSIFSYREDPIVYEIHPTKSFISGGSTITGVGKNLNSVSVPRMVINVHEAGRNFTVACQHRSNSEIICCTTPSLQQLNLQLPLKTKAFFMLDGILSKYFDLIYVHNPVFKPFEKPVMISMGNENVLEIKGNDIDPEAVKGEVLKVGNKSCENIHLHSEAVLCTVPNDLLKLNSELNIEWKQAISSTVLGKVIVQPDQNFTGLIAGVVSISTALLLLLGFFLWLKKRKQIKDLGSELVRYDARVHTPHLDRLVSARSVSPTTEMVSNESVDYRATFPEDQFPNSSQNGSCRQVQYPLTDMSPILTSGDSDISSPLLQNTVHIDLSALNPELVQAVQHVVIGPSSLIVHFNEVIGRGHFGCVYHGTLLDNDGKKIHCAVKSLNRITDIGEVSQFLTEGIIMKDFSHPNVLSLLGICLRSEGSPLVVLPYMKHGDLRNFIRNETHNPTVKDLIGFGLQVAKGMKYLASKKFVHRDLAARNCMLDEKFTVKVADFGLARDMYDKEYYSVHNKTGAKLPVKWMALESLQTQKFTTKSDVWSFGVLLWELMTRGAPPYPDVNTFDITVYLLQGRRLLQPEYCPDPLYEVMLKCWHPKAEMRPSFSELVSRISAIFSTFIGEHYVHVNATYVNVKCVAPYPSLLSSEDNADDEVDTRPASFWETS

Data set [7] has as its target T1, Hepatocyte growth factor receptor. Briefly: Inhibition of c-Met phosphorylation at Tyrosine 1234 in HGF stimulated human U87MG cells at 10 nM after 1 hr by Western blot analysis. In kind it is cell-based. Particulars: U-87MG ATCC. In outline:
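U87MG cells serum-starved 24 h, pretreated with compound 1 h at 37 °C, then stimulated with HGF (100 ng/mL) for 15 min. Lysed in 1× SDS sample buffer, resolved by 10% SDS-PAGE and blotted to nitrocellulose. Probed for phospho-c-Met, phospho-ERK1/2, phospho-AKT and totals, with GAPDH as loading control. ECL detection.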

For data set [8] the target is unchanged. Briefly: Inhibition of c-Met in HGF stimulated human U87MG cells assessed as reduction in AKT phosphorylation at Serine 473 at 10 nM after 1 hr by Western blot analysis. Type of data set: cell-based. To be noted: U-87MG ATCC. In short, it runs like this:
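U87MG cells serum-starved 24 h, treated 1 h at 37 °C, then stimulated with HGF 100 ng/mL for 15 min. Lysed in SDS buffer, run on 10% SDS-PAGE and immunoblotted for phospho-ERK1/2 and phospho-AKT; ECL detection.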

Data set [9] shares this target. In words: Inhibition of c-Met in human EBC1 cells assessed as reduction in ERK phosphorylation at Tyrosine 204 at 10 nM after 1 hr by Western blot analysis. In kind it is cell-based. In short, it runs like this:
as §2

The nature of data set [10]: Selectivity ratio of IC50 for human NCI-H1299 cells to IC50 for human MKN45 cells. Type of data set: ADME, cell-based. In short, it runs like this: as §1
A short description of data set [11]: Clearance in Sprague-Dawley rat at 2 mg/kg, iv administered as single dose. Particulars: in vivo. Type of data set: ADME, organism-based. In short, it runs like this:
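Male Sprague Dawley rats (n=3), single dose. iv 2 mg/kg in 1% DMA/9% Cremophor/90% saline. po 10 mg/kg in 0.5% CMC-Na. Where iv was 10 mg/kg: 10% DMSO/10% Tween 80/80% (40% PEG40); po in that case in 10% DMSO/5% Tween 80/85% saline.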

Data set [12] can be described thus: Selectivity ratio of IC50 for human SNU16 cells to IC50 for human EBC1 cells. In kind it is ADME, cell-based. To be noted: snu-16.
Data set [13] in a line: Antiproliferative activity against human SGC7901 cells after 72 hrs by SRB or MTT assay. In kind it is functional, cell-based. To be noted: SGC-7901, 72 h. In outline: (§3)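 Cells seeded, exposed next day to a range of concentrations for 72 h. Growth read by sulforhodamine B or MTT. IC50 from four-parameter concentration-response fit. Each concentration tested at least in triplicate, with at least 2 experiments.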

Data set [14] has as its target Platelet-derived growth factor receptor alpha (Homo sapiens) (UniProt P16234). In words: Inhibition of recombinant PDGFRalpha (unknown origin) using poly (Glu, Tyr) 4:1 as substrate at 1000 nM incubated for 60 mins by ELISA relative to control. In outline: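 Recombinant tyrosine kinases assayed on wells precoated with poly(Glu,Tyr)4:1 (20 µg/mL). ATP 10 µmol/L in HEPES pH 7.4 buffer with MgCl2, MnCl2, Na3VO4 and DTT; compound in 1% DMSO, 1% DMSO as control. Reaction 60 min at 37 °C. Phosphotyrosine detected with PY99 and HRP anti-mouse, o-phenylenediamine, A490. Inhibition % relative to control; two experiments.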

A short description of data set [15]: Selectivity ratio of IC50 for human NCI-H661 cells to IC50 for human EBC1 cells. Type of data set: ADME, cell-based. In short, it runs like this: as §1
Data set [16] has as its target Tyrosine-protein kinase receptor TYRO3 (Homo sapiens, UniProt Q06418). In words: Inhibition of recombinant TYRO3 (unknown origin) using poly (Glu, Tyr) 4:1 as substrate incubated for 60 mins by ELISA.
Data set [17] in a line: Antiproliferative activity against human BGC823 cells after 72 hrs by SRB or MTT assay. Type of data set: functional, cell-based. Particulars: BGC-823, 72 h. In short, it runs like this: as §3
Data set [18] is described as follows: Antiproliferative activity against human PANC1 cells after 72 hrs by SRB or MTT assay. In kind it is functional, cell-based. Particulars: PANC-1, 72 h. In outline:
as §3

Data set [19] is described as follows: Selectivity ratio of IC50 for human MDA-MB-231 cells to IC50 for mouse BAF3 cells expressing TPR-MET. Type of data set: ADME, cell-based. In outline:
as §1

Data set [20] in a line: Selectivity ratio of IC50 for human SPCA1 cells to IC50 for human MKN45 cells. To be noted: SPCA1 cells versus MKN45 cells. In kind it is ADME, cell-based.
Data set [21] is described as follows: Antitumor activity against human MKN45 cells xenografted in athymic nude mouse assessed as tumor growth inhibition at 6.25 mg/kg, po bid for 21 days measured twice a week during compound dosing relative to control. Particulars: MKN-45, po, 504 h, read-out: TGI. Type of data set: functional. In short, it runs like this: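 Nude mice bearing s.c. tumours. Cells were first grown s.c. to 700–800 mm³, then 1.5 mm³ fragments were transplanted s.c. into the right flank. Mice were randomised at 100–200 mm³ (n=6 treated, n=12 vehicle) and dosed orally twice daily for 21 days. Caliper measurement twice weekly; TV = length×width²/2. TGI taken on the final day versus vehicle; Student's t test.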

Active and inactive are the calls of the source. No cut-off for these calls is given here. Bounds are passed on as bounds.

Sequence of TPR/MET fusion protein (Mus musculus) (F6ZDS4 whole entry partner, the tested form may be a part): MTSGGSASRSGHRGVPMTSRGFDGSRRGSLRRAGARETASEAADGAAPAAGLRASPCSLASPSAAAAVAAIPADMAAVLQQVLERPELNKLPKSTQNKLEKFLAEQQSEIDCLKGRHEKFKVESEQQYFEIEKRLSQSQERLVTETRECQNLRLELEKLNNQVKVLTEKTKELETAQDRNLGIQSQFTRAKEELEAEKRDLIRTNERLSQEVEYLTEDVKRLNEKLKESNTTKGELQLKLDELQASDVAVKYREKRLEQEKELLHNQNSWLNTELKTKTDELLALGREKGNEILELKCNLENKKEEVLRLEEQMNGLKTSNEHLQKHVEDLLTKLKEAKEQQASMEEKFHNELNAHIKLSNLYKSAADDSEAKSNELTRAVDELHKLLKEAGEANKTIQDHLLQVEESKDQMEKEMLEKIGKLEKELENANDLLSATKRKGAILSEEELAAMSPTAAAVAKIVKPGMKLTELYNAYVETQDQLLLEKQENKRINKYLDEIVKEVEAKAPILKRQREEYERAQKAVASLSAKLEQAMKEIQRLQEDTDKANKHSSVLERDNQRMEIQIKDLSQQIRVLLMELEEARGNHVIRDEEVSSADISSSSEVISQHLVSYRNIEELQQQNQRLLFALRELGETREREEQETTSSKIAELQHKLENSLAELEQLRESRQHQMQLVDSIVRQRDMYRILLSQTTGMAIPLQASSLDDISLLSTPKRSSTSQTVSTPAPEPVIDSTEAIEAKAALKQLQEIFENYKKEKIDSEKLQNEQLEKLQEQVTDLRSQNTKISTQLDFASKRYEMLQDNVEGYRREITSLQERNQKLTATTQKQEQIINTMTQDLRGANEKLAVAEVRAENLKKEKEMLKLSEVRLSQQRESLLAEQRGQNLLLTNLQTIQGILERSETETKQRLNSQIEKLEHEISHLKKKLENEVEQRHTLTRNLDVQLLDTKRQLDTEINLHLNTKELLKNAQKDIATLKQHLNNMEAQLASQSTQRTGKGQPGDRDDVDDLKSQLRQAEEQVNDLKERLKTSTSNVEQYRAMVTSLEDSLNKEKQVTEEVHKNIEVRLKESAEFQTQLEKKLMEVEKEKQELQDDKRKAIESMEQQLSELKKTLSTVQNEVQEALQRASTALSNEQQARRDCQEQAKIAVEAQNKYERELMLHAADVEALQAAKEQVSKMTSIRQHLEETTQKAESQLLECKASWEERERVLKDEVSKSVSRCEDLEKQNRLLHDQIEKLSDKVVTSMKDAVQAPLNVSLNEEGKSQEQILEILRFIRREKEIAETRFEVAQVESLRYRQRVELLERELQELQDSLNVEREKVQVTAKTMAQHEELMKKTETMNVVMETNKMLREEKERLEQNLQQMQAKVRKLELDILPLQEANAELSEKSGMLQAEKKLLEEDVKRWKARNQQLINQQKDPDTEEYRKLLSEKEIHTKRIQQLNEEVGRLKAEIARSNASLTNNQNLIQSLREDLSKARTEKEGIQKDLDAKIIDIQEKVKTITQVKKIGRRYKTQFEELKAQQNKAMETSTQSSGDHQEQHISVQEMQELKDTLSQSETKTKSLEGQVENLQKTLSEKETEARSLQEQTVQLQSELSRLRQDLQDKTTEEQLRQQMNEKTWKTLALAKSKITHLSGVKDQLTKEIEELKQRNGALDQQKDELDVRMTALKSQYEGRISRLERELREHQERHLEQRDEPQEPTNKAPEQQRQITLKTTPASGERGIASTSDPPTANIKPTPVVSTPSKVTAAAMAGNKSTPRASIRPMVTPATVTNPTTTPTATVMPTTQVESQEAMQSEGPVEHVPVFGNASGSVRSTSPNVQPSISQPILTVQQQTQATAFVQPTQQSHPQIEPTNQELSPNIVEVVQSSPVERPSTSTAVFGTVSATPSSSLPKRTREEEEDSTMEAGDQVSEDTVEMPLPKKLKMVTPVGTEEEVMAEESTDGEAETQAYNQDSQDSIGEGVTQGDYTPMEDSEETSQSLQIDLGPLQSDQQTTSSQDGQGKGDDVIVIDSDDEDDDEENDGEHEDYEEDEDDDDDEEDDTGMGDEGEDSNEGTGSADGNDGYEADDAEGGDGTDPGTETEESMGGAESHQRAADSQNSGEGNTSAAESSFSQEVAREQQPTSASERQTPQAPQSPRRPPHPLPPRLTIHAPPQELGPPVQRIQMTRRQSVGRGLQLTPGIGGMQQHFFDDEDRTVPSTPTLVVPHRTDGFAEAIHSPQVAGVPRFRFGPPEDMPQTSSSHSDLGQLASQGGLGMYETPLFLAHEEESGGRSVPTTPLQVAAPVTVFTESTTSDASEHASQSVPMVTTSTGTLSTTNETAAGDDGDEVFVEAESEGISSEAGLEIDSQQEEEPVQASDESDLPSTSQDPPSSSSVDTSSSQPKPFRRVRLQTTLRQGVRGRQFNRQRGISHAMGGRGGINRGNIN
Sequence of TPR/MET fusion protein (Mus musculus) (P16056 25-1379 limits assumed): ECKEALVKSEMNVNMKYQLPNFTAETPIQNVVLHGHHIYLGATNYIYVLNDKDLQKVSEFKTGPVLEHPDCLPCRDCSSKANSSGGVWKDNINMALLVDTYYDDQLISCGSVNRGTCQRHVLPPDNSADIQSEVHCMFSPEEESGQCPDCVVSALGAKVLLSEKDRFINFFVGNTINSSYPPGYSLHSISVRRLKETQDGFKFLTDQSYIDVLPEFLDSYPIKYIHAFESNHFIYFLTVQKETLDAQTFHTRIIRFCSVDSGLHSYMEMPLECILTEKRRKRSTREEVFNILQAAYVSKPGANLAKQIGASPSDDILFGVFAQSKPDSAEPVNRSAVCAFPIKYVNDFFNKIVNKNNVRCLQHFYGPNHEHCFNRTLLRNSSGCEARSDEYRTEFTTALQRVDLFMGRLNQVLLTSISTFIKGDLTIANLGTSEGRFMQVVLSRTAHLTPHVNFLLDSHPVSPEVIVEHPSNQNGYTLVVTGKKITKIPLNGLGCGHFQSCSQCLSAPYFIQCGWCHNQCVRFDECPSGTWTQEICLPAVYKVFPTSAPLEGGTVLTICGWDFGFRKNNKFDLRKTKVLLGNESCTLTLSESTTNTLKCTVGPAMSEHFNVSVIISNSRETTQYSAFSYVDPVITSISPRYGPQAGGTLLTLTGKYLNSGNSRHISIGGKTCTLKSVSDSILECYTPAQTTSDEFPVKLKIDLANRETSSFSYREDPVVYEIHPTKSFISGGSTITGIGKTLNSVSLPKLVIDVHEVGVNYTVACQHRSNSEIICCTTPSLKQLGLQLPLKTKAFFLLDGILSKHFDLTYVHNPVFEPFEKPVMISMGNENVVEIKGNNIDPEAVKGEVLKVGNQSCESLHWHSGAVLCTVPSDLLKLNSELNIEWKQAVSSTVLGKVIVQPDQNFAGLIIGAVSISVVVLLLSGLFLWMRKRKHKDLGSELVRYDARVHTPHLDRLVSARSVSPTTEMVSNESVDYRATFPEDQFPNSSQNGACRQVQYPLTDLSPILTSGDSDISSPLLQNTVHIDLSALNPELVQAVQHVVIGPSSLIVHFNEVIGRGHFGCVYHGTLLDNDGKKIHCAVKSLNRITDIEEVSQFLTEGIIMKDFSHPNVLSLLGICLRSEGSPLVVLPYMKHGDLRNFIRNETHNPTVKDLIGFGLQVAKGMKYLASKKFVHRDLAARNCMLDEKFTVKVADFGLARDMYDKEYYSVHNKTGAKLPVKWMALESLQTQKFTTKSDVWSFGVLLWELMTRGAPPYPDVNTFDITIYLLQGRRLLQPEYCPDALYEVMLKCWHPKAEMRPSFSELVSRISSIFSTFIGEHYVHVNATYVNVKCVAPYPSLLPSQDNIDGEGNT

Consider `Fc1ccc(-c2cnc3nnc(C(F)(F)c4ccc5ncccc5c4)n3n2)cc1`, for which the “Ratio IC50” value in [1] was 10000; in [2] it was 10000; in data set [4] it was above 10000; in [10] it was 10000; in data set [12], 10000; in [15] it was 10000. Also, in [19], the Ratio IC50 was above 10000. Also, the selectivity ratio in data set [3] and in data set [20] was above 10000 in each case. In addition, the inhibition result in data set [5], in data set [6], in data set [7], in data set [8] and in data set [9] was “Active” throughout. The clearance in data set [11] is 47.2 mL/min/kg. The IC50 in [13] is above 10 µM; in [16] it was above 1 µM; in data set [17], above 10 µM; in [18], above 10 µM. Also, the inhibition in data set [14] stood at 31.4%. For the same molecule, the inhibition in vivo at 6.25 mg/kg in [21] stood at 46.8%.
